Measurements published in ChEMBL document CHEMBL1134513, “Synthesis and activities of pyoverdin-quinolone adducts: a prospective approach to a specific Therapy against Pseudomonas aeruginosa” (2001).
≈ marks a conversion by molar mass, not a printed value.

What was measured:
Pseudomonas aeruginosa [1] = assay: Minimum inhibitory concentration against Pseudomonas aeruginosa ATCC 27853 measured in succinate (SC) solid media; type: functional
Pseudomonas aeruginosa [2] = assay: Minimum inhibitory concentration against Pseudomonas aeruginosa ATCC 15692 measured in succinate (SC) liquid media; type: functional
Pseudomonas aeruginosa [3] = assay: Minimum inhibitory concentration against Pseudomonas aeruginosa K690, measured in Muller-Hinton (MH) solid media; type: functional
Pseudomonas aeruginosa [4] = assay: Minimum inhibitory concentration against Pseudomonas aeruginosa ATCC 15692 measured in Muller-Hinton (MH) solid media; type: functional
Pseudomonas aeruginosa [5] = assay: Minimum inhibitory concentration against Pseudomonas aeruginosa K690, measured in succinate (SC) solid media; type: functional
Pseudomonas aeruginosa [6] = assay: Minimum inhibitory concentration against Pseudomonas aeruginosa IAI measured in succinate (SC) solid media; type: functional
Pseudomonas aeruginosa [7] = assay: Minimum inhibitory concentration against Pseudomonas aeruginosa IAI, measured in Muller-Hinton (MH) liquid media; type: functional
In short: (§1)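 Broth microdilution in Müller-Hinton medium, highest final concentration generally 64 µg/mL, final inoculum 10^6 cells/mL, 18 h at 37 °C. […] Adducts expressed as µg/mL quinolone equivalents.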

Pseudomonas aeruginosa [8] = assay: Minimum inhibitory concentration against Pseudomonas aeruginosa ATCC 15692 measured in Muller-Hinton (MH) liquid media; type: functional; in short: as §1
Pseudomonas aeruginosa [9] = assay: Minimum inhibitory concentration against Pseudomonas aeruginosa IAI measured in succinate (SC) liquid media; type: functional
Pseudomonas aeruginosa [10] = assay: Minimum inhibitory concentration against Pseudomonas aeruginosa ATCC 27853 measured in Muller-Hinton (MH) liquid media; type: functional
Pseudomonas aeruginosa [11] = assay: Minimum inhibitory concentration against Pseudomonas aeruginosa IAI, measured in Muller-Hinton (MH) solid media; type: functional
Pseudomonas aeruginosa [12] = assay: Minimum inhibitory concentration against Pseudomonas aeruginosa ATCC 27853 measured in Muller-Hinton (MH) solid media; type: functional
Pseudomonas aeruginosa [13] = assay: Minimum inhibitory concentration against Pseudomonas aeruginosa ATCC 15692 measured in succinate (SC) solid media; type: functional
Pseudomonas aeruginosa [14] = assay: Minimum inhibitory concentration against Pseudomonas aeruginosa ATCC 27853 measured in succinate (SC) liquid media; type: functional
[15] = Minimum effective dose required for the inhibition of Escherichia coli gyrase

Question: With CCn1cc(C(=O)O)c(=O)c2cc(F)c(N3CCN(C(=O)OCOC(=O)CCC(=O)NCCNC(=O)CCC(=O)Nc4cc5cc(O)c(O)cc5[n+]5c4NCC[C@H]5C(=O)N[C@H](CO)C(=O)N[C@@H](CCCN=C(N)N)C(=O)N[C@H](CO)C(=O)N[C@@](C)(CCCN(O)C=O)C(=O)N[C@H]4CCCCNC(=O)[C@H]([C@@H](C)O)NC(=O)[C@H]([C@@H](C)O)NC(=O)[C@H](CCCN(O)C=O)NC4=O)CC3)cc21 as the molecule, how does the MIC (Pseudomonas aeruginosa [1]) read?
Answer: 8 µg/mL

Question: And the MIC (Pseudomonas aeruginosa [2])?
Answer: 0.5 µg/mL

Question: What about the MIC (Pseudomonas aeruginosa [3]) of the same molecule?
Answer: 16 µg/mL

Question: And the MIC (Pseudomonas aeruginosa [4])?
Answer: 2 µg/mL

Question: And the MIC (Pseudomonas aeruginosa [5])?
Answer: 16 µg/mL

Question: What about the MIC (Pseudomonas aeruginosa [6]) of the same molecule?
Answer: 2 µg/mL

Question: What about the MIC (Pseudomonas aeruginosa [7]) of the same molecule?
Answer: 4 µg/mL

Question: What about the MIC (Pseudomonas aeruginosa [8]) of the same molecule?
Answer: 2 µg/mL

Question: And the MIC (Pseudomonas aeruginosa [9])?
Answer: 0.5 µg/mL

Question: And the MIC (Pseudomonas aeruginosa [10])?
Answer: 16 µg/mL

Question: What about the MIC (Pseudomonas aeruginosa [11]) of the same molecule?
Answer: 4 µg/mL

Question: And the MIC (Pseudomonas aeruginosa [12])?
Answer: 16 µg/mL

Question: And the MIC (Pseudomonas aeruginosa [13])?
Answer: 2 µg/mL

Question: And the MIC (Pseudomonas aeruginosa [14])?
Answer: 8 µg/mL

Question: With C[C@H](O)[C@@H]1NC(=O)[C@H](CCCN(O)C=O)NC(=O)[C@@H](NC(=O)[C@](C)(CCCN(O)C=O)NC(=O)[C@@H](CO)NC(=O)[C@H](CCCN=C(N)N)NC(=O)[C@H](CO)NC(=O)[C@@H]2CCNc3c(NC(=O)CCC(=O)NCCNC(=O)CCC(=O)N4CCN(c5cc6nc7c(cc6cc5F)c(=O)c(C(=O)O)cn7C)CC4)cc4cc(O)c(O)cc4[n+]32)CCCCNC(=O)[C@@H]([C@H](C)O)NC1=O as the molecule, how does the MED [15] read?
Answer: 25 µg/mL

Question: With CCn1cc(C(=O)O)c(=O)c2cc(F)c(N3CCN(C(=O)CCC(=O)NCCNC(=O)CCC(=O)Nc4cc5cc(O)c(O)cc5[n+]5c4NCC[C@H]5C(=O)N[C@H](CO)C(=O)N[C@@H](CCCN=C(N)N)C(=O)N[C@H](CO)C(=O)N[C@@](C)(CCCN(O)C=O)C(=O)N[C@H]4CCCCNC(=O)[C@H]([C@@H](C)O)NC(=O)[C@H]([C@@H](C)O)NC(=O)[C@H](CCCN(O)C=O)NC4=O)CC3)cc21 as the molecule, how does the MIC (Pseudomonas aeruginosa [1]) read?
Answer: 8 µg/mL

Question: What about the MIC (Pseudomonas aeruginosa [3]) of the same molecule?
Answer: 32 µg/mL

Question: What about the MIC (Pseudomonas aeruginosa [4]) of the same molecule?
Answer: 8 µg/mL

Question: What about the MIC (Pseudomonas aeruginosa [5]) of the same molecule?
Answer: 8 µg/mL

Question: What about the MIC (Pseudomonas aeruginosa [6]) of the same molecule?
Answer: 4 µg/mL

Question: And the MIC (Pseudomonas aeruginosa [11])?
Answer: 32 µg/mL

Question: And the MIC (Pseudomonas aeruginosa [12])?
Answer: > 64 µg/mL

Question: What about the MIC (Pseudomonas aeruginosa [13]) of the same molecule?
Answer: 2 µg/mL

Question: With C[C@H](O)[C@@H]1NC(=O)[C@H](CCCN(O)C=O)NC(=O)[C@@H](NC(=O)[C@](C)(CCCN(O)C=O)NC(=O)[C@@H](CO)NC(=O)[C@H](CCCN=C(N)N)NC(=O)[C@@H](CO)NC(=O)[C@@H]2CCNc3c(NC(=O)CCC(=O)NCCNC(=O)CCC(=O)OCOC(=O)N4CCN(c5cc6nc7c(cc6cc5F)c(=O)c(C(=O)O)cn7C)CC4)cc4cc(O)c(O)cc4[n+]32)CCCCNC(=O)[C@@H]([C@H](C)O)NC1=O as the molecule, how does the MED [15] read?
Answer: 25 µg/mL

Question: Which MIC (Pseudomonas aeruginosa [1]) does the source give for C[C@@H](O)[C@@H]1NC(=O)[C@H](CCCN(O)C=O)NC(=O)[C@@H](NC(=O)[C@](C)(CCCN(O)C=O)NC(=O)[C@@H](CO)NC(=O)[C@H](CCCN=C(N)N)NC(=O)[C@@H](CO)NC(=O)[C@@H]2CCNc3c(NC(=O)CCC(=O)NCCNC(=O)CCC(=O)N4CCN(c5cc6nc7c(cc6cc5F)c(=O)c(C(=O)O)cn7C)CC4)cc4cc(O)c(O)cc4[n+]32)CCCCNC(=O)[C@H]([C@@H](C)O)NC1=O here?
Answer: 8 µg/mL

Question: What about the MIC (Pseudomonas aeruginosa [3]) of the same molecule?
Answer: 64 µg/mL

Question: What about the MIC (Pseudomonas aeruginosa [4]) of the same molecule?
Answer: 16 µg/mL

Question: What about the MIC (Pseudomonas aeruginosa [5]) of the same molecule?
Answer: 4 µg/mL

Question: And the MIC (Pseudomonas aeruginosa [6])?
Answer: 8 µg/mL

Question: And the MIC (Pseudomonas aeruginosa [11])?
Answer: 32 µg/mL

Question: And the MIC (Pseudomonas aeruginosa [12])?
Answer: > 64 µg/mL

Question: And the MIC (Pseudomonas aeruginosa [13])?
Answer: 8 µg/mL

Question: For Cn1cc(C(=O)O)c(=O)c2cc3cc(F)c(N4CCNCC4)cc3nc21, which MIC (Pseudomonas aeruginosa [1]) is on record?
Answer: 8 µg/mL (≈ 22.4 µM)

Question: And the MIC (Pseudomonas aeruginosa [2])?
Answer: 64 µg/mL (≈ 180 µM)

Question: What about the MIC (Pseudomonas aeruginosa [3]) of the same molecule?
Answer: 32 µg/mL (≈ 89.8 µM)

Question: What about the MIC (Pseudomonas aeruginosa [4]) of the same molecule?
Answer: 8 µg/mL (≈ 22.4 µM)

Question: And the MIC (Pseudomonas aeruginosa [5])?
Answer: 16 µg/mL (≈ 44.9 µM)

Question: What about the MIC (Pseudomonas aeruginosa [6]) of the same molecule?
Answer: 16 µg/mL (≈ 44.9 µM)

Question: And the MIC (Pseudomonas aeruginosa [7])?
Answer: 16 µg/mL (≈ 44.9 µM)

Question: What about the MIC (Pseudomonas aeruginosa [8]) of the same molecule?
Answer: 16 µg/mL (≈ 44.9 µM)

Question: What about the MIC (Pseudomonas aeruginosa [9]) of the same molecule?
Answer: 32 µg/mL (≈ 89.8 µM)

Question: And the MIC (Pseudomonas aeruginosa [10])?
Answer: 32 µg/mL (≈ 89.8 µM)

Question: What about the MIC (Pseudomonas aeruginosa [11]) of the same molecule?
Answer: 16 µg/mL (≈ 44.9 µM)

Question: And the MIC (Pseudomonas aeruginosa [12])?
Answer: 16 µg/mL (≈ 44.9 µM)

Question: And the MED [15]?
Answer: 4 µg/mL

Question: What about the MIC (Pseudomonas aeruginosa [13]) of the same molecule?
Answer: 4 µg/mL (≈ 11.2 µM)

Question: And the MIC (Pseudomonas aeruginosa [14])?
Answer: > 64 µg/mL

Question: Which MIC (Pseudomonas aeruginosa [1]) does the source give for C[C@@H](O)[C@@H]1NC(=O)[C@H](CCCN(O)C=O)NC(=O)[C@@H](NC(=O)[C@](C)(CCCN(O)C=O)NC(=O)[C@@H](CO)NC(=O)[C@H](CCCN=C(N)N)NC(=O)[C@@H](CO)NC(=O)[C@@H]2CCNc3c(NC(=O)CCC(=O)NCCNC(=O)CCC(=O)OCOC(=O)N4CCN(c5cc6nc7c(cc6cc5F)c(=O)c(C(=O)O)cn7C)CC4)cc4cc(O)c(O)cc4[n+]32)CCCCNC(=O)[C@H]([C@@H](C)O)NC1=O [BENZONAPHTHYRIDONE BPL ADDUCT] here?
Answer: 4 µg/mL

Question: What about the MIC (Pseudomonas aeruginosa [2]) of the same molecule?
Answer: 2 µg/mL

Question: And the MIC (Pseudomonas aeruginosa [3])?
Answer: 32 µg/mL

Question: And the MIC (Pseudomonas aeruginosa [4])?
Answer: 8 µg/mL

Question: And the MIC (Pseudomonas aeruginosa [5])?
Answer: 8 µg/mL

Question: What about the MIC (Pseudomonas aeruginosa [6]) of the same molecule?
Answer: 1 µg/mL

Question: And the MIC (Pseudomonas aeruginosa [7])?
Answer: 8 µg/mL

Question: What about the MIC (Pseudomonas aeruginosa [8]) of the same molecule?
Answer: 4 µg/mL

Question: What about the MIC (Pseudomonas aeruginosa [9]) of the same molecule?
Answer: 2 µg/mL

Question: What about the MIC (Pseudomonas aeruginosa [10]) of the same molecule?
Answer: 32 µg/mL

Question: What about the MIC (Pseudomonas aeruginosa [11]) of the same molecule?
Answer: 16 µg/mL

Question: What about the MIC (Pseudomonas aeruginosa [12]) of the same molecule?
Answer: 64 µg/mL

Question: And the MIC (Pseudomonas aeruginosa [13])?
Answer: 1 µg/mL

Question: What about the MIC (Pseudomonas aeruginosa [14]) of the same molecule?
Answer: 32 µg/mL

Question: With CCn1cc(C(=O)O)c(=O)c2cc(F)c(N3CCN(C(=O)OCOC(=O)CCC(=O)NCCNC(=O)CCC(=O)Nc4cc5cc(O)c(O)cc5[n+]5c4NCC[C@H]5C(=O)N[C@@H](CO)C(=O)N[C@@H](CCCN=C(N)N)C(=O)N[C@H](CO)C(=O)N[C@@](C)(CCCN(O)C=O)C(=O)N[C@H]4CCCCNC(=O)[C@@H]([C@H](C)O)NC(=O)[C@H]([C@H](C)O)NC(=O)[C@H](CCCN(O)C=O)NC4=O)CC3)cc21 as the molecule, how does the MED [15] read?
Answer: 50 µg/mL

Question: Which MIC (Pseudomonas aeruginosa [1]) does the source give for CCn1cc(C(=O)O)c(=O)c2cc(F)c(N3CCNCC3)cc21 [NORFLOXACIN] here?
Answer: 0.25 µg/mL (≈ 0.783 µM)

Question: What about the MIC (Pseudomonas aeruginosa [2]) of the same molecule?
Answer: 0.25 µg/mL (≈ 0.783 µM)

Question: What about the MIC (Pseudomonas aeruginosa [3]) of the same molecule?
Answer: 8 µg/mL (≈ 25.1 µM)

Question: What about the MIC (Pseudomonas aeruginosa [4]) of the same molecule?
Answer: 0.25 µg/mL (≈ 0.783 µM)

Question: What about the MIC (Pseudomonas aeruginosa [5]) of the same molecule?
Answer: 4 µg/mL (≈ 12.5 µM)

Question: And the MIC (Pseudomonas aeruginosa [6])?
Answer: 0.03 µg/mL (≈ 0.0939 µM)

Question: What about the MIC (Pseudomonas aeruginosa [7]) of the same molecule?
Answer: 1 µg/mL (≈ 3.13 µM)

Question: What about the MIC (Pseudomonas aeruginosa [8]) of the same molecule?
Answer: 1 µg/mL (≈ 3.13 µM)

Question: What about the MIC (Pseudomonas aeruginosa [9]) of the same molecule?
Answer: 0.25 µg/mL (≈ 0.783 µM)

Question: And the MIC (Pseudomonas aeruginosa [10])?
Answer: 4 µg/mL (≈ 12.5 µM)

Question: And the MIC (Pseudomonas aeruginosa [11])?
Answer: 1 µg/mL (≈ 3.13 µM)

Question: And the MIC (Pseudomonas aeruginosa [12])?
Answer: 2 µg/mL (≈ 6.26 µM)

Question: And the MIC (Pseudomonas aeruginosa [13])?
Answer: 0.06 µg/mL (≈ 0.188 µM)

Question: And the MIC (Pseudomonas aeruginosa [14])?
Answer: 2 µg/mL (≈ 6.26 µM)

Question: With CCn1cc(C(=O)O)c(=O)c2cc(F)c(N3CCN(C(=O)CCC(=O)NCCNC(=O)CCC(=O)Nc4cc5cc(O)c(O)cc5[n+]5c4NCC[C@H]5C(=O)N[C@@H](CO)C(=O)N[C@@H](CCCN=C(N)N)C(=O)N[C@H](CO)C(=O)N[C@@](C)(CCCN(O)C=O)C(=O)N[C@H]4CCCCNC(=O)[C@@H]([C@H](C)O)NC(=O)[C@H]([C@H](C)O)NC(=O)[C@H](CCCN(O)C=O)NC4=O)CC3)cc21 as the molecule, how does the MED [15] read?
Answer: 50 µg/mL
